Data: publication PMC6641930 (ACS Omega, 2017)
Several values for one entry are separate records, joined by “and”; a condition that tells them apart may be missing. Equal values may be shown once. Read-outs that look alike come from different tables or passages of the source.

Legend:
Aβ1-42 fibrils [1] = molecular target: T1, Aβ1-42 fibrils (Homo sapiens, UniProt P05067); assay: Fluorescence emission of probe bound to Aβ1-42 fibrils; format: binding; conditions: PBS buffer pH 7.5; for Int: fold increase in fluorescence intensity upon binding to Aβ1-42 fibrils: 5 μM fibrils (monomer basis) + 1 μM probe, versus free probe; for λem2: emission maxima of probe bound to Aβ1-42 fibrils: 5 μM fibrils + 1 μM probe, excitation 330 nm
Outline: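 Recombinant Aβ1-42 (extra N-terminal Met), solubilised in 6 M GuHCl and gel-filtered into PBS pH 7.5. […] Probe (1.0 μM, from DMSO stock) mixed with 5 μM fibrils or freshly dissolved monomer (monomer basis) in PBS pH 7.5. Emission spectra at 330 nm excitation, identical settings.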

Fluorescence lifetime = format: physicochemical; conditions: A: degassed methanol, [probe] = 5 μM; for τ1: excitation 337 nm
Outline: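 TCSPC decays of 5 μM probe in argon-degassed methanol, excited at 337 nm and monitored at each emission maximum at room temperature. Instrument response is determined with a fibril solution. Decays are fitted to a sum of exponentials, with fit quality judged by χ2, residual distribution and residual autocorrelation. Average lifetime is calculated from amplitudes and lifetimes. Lifetime uncertainty is within 10%.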

TTR fibrils [2] = molecular target: T2, TTR fibrils (Homo sapiens, UniProt P02766); assay: Fluorescence emission of probe bound to TTR fibrils; format: binding; conditions: 5 μM fibrils + 1 μM probe; pH 3.0; excitation 330 nm
Outline: (§1)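 Fibrils made from pH 3.0 (TTR: purified WT TTR in 50 mM NaAc/100 mM NaCl; bovine insulin or hen lysozyme: 200 μM in 25 mM HCl pH 1.6 at 65 °C, then dialysed into NaAc/NaCl pH 3.0). 1.0 μM probe from DMSO stock mixed with 5 μM fibrils (monomer basis) in HOAc/NaAc pH 3.0. Excitation 330 nm, emission 350–600 nm. Fold increase taken relative to free probe in buffer.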

native Aβ1-42 = native Aβ1-42 (Homo sapiens, UniProt P05067); assay: Fluorescence emission of probe with freshly dissolved native Aβ1-42; format: binding; conditions: 5 μM native Aβ1-42 + 1 μM probe; PBS buffer
Outline: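 Probe (1.0 μM final, from DMSO stock) is read free in buffer or with 5 μM native protein (monomer basis). Buffers are HOAc/NaAc pH 3.0 or PBS pH 7.5. Aβ1-42 is recombinant with an extra N-terminal Met, freshly gel-filtered monomer in PBS pH 7.5. Spectra are recorded at 330 nm excitation, 350–600 nm emission, with identical instrument settings.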

insulin fibrils [3] = molecular target: T3, insulin fibrils (Bos taurus, UniProt P01317); assay: Fluorescence emission of probe bound to insulin fibrils; format: binding, Bovine; conditions: pH 3.0; for Int: fold increase in fluorescence intensity upon binding to insulin fibrils: 5 μM fibrils (monomer basis) + 1 μM probe, versus free probe; for λem2: emission maxima of probe bound to insulin fibrils: 5 μM fibrils + 1 μM probe, excitation 330 nm
Outline: as §1

lysozyme fibrils [4] = molecular target: T4, lysozyme fibrils (Gallus gallus, UniProt P00698); assay: Fluorescence emission of probe bound to lysozyme fibrils; format: binding, chicken; conditions: pH 3.0; for Int: fold increase in fluorescence intensity upon binding to lysozyme fibrils: 5 μM fibrils (monomer basis) + 1 μM probe, versus free probe; for λem2: emission maxima of probe bound to lysozyme fibrils: 5 μM fibrils + 1 μM probe, excitation 330 nm
Outline: as §1

Aβ1-42 fibrils [5] = molecular target: T1, Aβ1-42 fibrils; assay: Titration of Aβ1-42 fibrils on a fixed probe concentration; format: binding
Outline: (§2)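 Fibrils (0–20 μM, monomer basis) are titrated onto fixed probe: 1 μM, or 0.5 μM for Aβ1-42 fibrils. Buffers are pH 3.0 for TTR, insulin and lysozyme, and PBS pH 7.5 for Aβ1-42 (10 μM, 37 °C, 24 h quiescent). Samples equilibrate 30 min at room temperature. Excitation 330 nm, emission 350–700 nm. Kd comes from a one-site nonlinear fit with fixed Bmax correcting for unbound probe. SD is from two independent binding series.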

lysozyme fibrils [6] = molecular target: T4, lysozyme fibrils; assay: Titration of lysozyme fibrils on a fixed probe concentration; format: binding, chicken
Outline: as §2

insulin fibrils [7] = molecular target: T3, insulin fibrils; assay: Titration of insulin fibrils on a fixed probe concentration; format: binding, Bovine
Outline: as §2

[8] = UV-vis absorption and fluorescence spectra in methanol; format: physicochemical; conditions: for λmax (em): excitation 330 nm, [probe] = 20 μM; for ε: four concentrations
Outline: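 Absorption is read in methanol in a 1 cm quartz cuvette at room temperature, at 20 μM and at four concentrations (50–5 μM, or 10–2 μM for one probe) for ε. Fluorescence of 20 μM probe in methanol uses 330 nm excitation, 350–600 nm emission and 1 nm resolution.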

Aβ1-42 fibrils [9] = molecular target: T1, Aβ1-42 fibrils; assay: Fluorescence lifetime; conditions: for α1 (normalized pre-exponential factor) / α2 (normalized pre-exponential factor) / τ2 / λem1 (emission wavelength of decay) / τ1: B: bound to Aβ1-42 fibrils in PBS buffer; for τavg (average fluorescence lifetime): B: bound to Aβ1-42 fibrils in PBS buffer pH 7.5, [probe] = 5 μM; for τavg (average fluorescence lifetime) / λem1 (emission wavelength of decay) / τ1: [fibrils] = 20 μM; for λem1 (emission wavelength of decay) / τ1: [probe] = 5 μM
Outline: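 Time-correlated single photon counting on 5 μM probe with 20 μM Aβ1-42 fibrils (monomer basis) in PBS pH 7.5 at 25 °C, not degassed. Excitation 337 nm; decay recorded at the bound-probe emission maximum. Instrument response is measured with fibril solution. Multi-exponential fits are judged by χ2 and residuals. Uncertainty is within 10%.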

TTR fibrils [10] = molecular target: T2, TTR fibrils; assay: Titration of TTR fibrils on a fixed probe concentration; format: binding
Outline: as §2

TTR fibrils [11] = molecular target: T2, TTR fibrils; conditions: two separate binding events, cited from earlier work
[12] = cited from earlier work
lysozyme fibrils [13] = molecular target: T4, lysozyme fibrils; conditions: two binding sites, cited from earlier work
insulin fibrils [14] = molecular target: T3, insulin fibrils; conditions: read-out: Kd of ThT binding to insulin fibrils; one binding site; cited from earlier work

T1 sequence (P05067 672-713): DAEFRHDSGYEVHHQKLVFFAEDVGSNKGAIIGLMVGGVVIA
T4 sequence (P00698 19-147): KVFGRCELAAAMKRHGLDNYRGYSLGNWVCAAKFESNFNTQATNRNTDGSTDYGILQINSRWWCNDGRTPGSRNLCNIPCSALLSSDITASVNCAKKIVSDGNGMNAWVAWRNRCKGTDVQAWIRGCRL
T3 sequence (P01317 25-54 limits assumed): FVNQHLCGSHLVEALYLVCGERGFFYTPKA
T3 sequence (P01317 85-105 limits assumed): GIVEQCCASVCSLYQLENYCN
native Aβ1-42, sequence (P05067 672-713): as the sequence (P05067 672-713) above

Structure (SMILES) | Int: fold increase in fluorescence intensity upon binding to Aβ1-42 fibrils (Aβ1-42 fibrils [1]) [fold] | λem2: emission maxima of probe bound to Aβ1-42 fibrils (Aβ1-42 fibrils [1]) [nm] | α1 (normalized pre-exponential factor) (Fluorescence lifetime) | λem1 (emission wavelength of decay) (Fluorescence lifetime) [nm] | τavg (average fluorescence lifetime) (Fluorescence lifetime) [ns] | τ1 (Fluorescence lifetime) [ns] | λem2: emission maxima of probe bound to TTR fibrils (TTR fibrils [2]) [nm] | fluorescence / binding with freshly prepared native Aβ1-42 (native Aβ1-42) | Int: fold increase in fluorescence intensity upon binding to insulin fibrils (insulin fibrils [3]) [fold] | λem2: emission maxima of probe bound to insulin fibrils (insulin fibrils [3]) [nm] | Int: fold increase in fluorescence intensity upon binding to lysozyme fibrils (lysozyme fibrils [4]) [fold] | λem2: emission maxima of probe bound to lysozyme fibrils (lysozyme fibrils [4]) [nm] | Kd (Aβ1-42 fibrils [5]) [µM] | Kd (lysozyme fibrils [6]) [µM] | Kd (insulin fibrils [7]) [µM] | Stokes shift [8] [nm] | λmax (abs) [8] [nm] | λmax (em) [8] [nm] | ε [8] | α1 (normalized pre-exponential factor) (Aβ1-42 fibrils [9]) | also measured
Oc1ccc(/C=C/c2ccccc2)cc1O [Compound 2, (E)-4-Styrylbenzene-1,2-diol] | 2.6 | 384 | 1 | 395 | <0.05 | < 0.05 | 395 | Neither 2, 4, or 5 fluoresced appreciably | 7.5 | 382 | 3.8 | 382 | 4.3 ± 0.2 | 7 ± 1.6 | 8 ± 1.6 | 61 | 325 | 386 | 25 038 L·M^–1 cm^–1 | 0.86 | α2 (normalized pre-exponential factor) (Aβ1-42 fibrils [9]): 0.14; τ2 (Aβ1-42 fibrils [9]): 2.31 ns; τavg (average fluorescence lifetime) (Aβ1-42 fibrils [9]): 1.3 ns and 1.33 ns; λem1 (emission wavelength of decay) (Aβ1-42 fibrils [9]): 410 nm; τ1 (Aβ1-42 fibrils [9]): 0.28 ns; Kd (TTR fibrils [10]): 15.1 ± 0.9 µM
Oc1ccc(/C=C/c2ccc3ccccc3c2)cc1O [Compound 3, (E)-4-(2-(naphthalen-2-yl)vinyl)benzene-1,2-diol] | 6.9 | 408 | 1 | 415 | 0.52 | 0.52 | 395 | showed some binding | 13.7 | 410 | 13.1 | 410 | 2.2 ± 0.4 | 2.9 ± 0.2 | 4.5 ± 0.4 | 86 | 334 | 420 | 30 170 L·M^–1 cm^–1 | 0.54 | α2 (normalized pre-exponential factor) (Aβ1-42 fibrils [9]): 0.46; τ2 (Aβ1-42 fibrils [9]): 1.65 ns; τavg (average fluorescence lifetime) (Aβ1-42 fibrils [9]): 1.5 ns and 1.45 ns; λem1 (emission wavelength of decay) (Aβ1-42 fibrils [9]): 420 nm; τ1 (Aβ1-42 fibrils [9]): 0.23 ns; Kd (TTR fibrils [11]; read-out: Kd1, TTR fibrils (high-affinity binding site)): 0.07 µM; Kd (TTR fibrils [11]; read-out: Kd2, TTR fibrils): > 10 µM; Kd (TTR fibrils [10]): 12.3 ± 1 µM
Cc1ccc2c(c1)sc(-c1ccc(N(C)C)cc1)[n+]2C [ThT, thioflavin T] |  |  |  |  |  |  |  |  |  |  |  |  |  |  |  |  |  |  |  |  | average fluorescence lifetime t1/2 [12]: < 1 ns; Kd (lysozyme fibrils [13]; read-out: Kd1 of ThT binding to lysozyme fibrils): 0.13 µM; Kd (lysozyme fibrils [13]; read-out: Kd2 of ThT binding to lysozyme fibrils): 17.9 µM; Kd (insulin fibrils [14]): 10.4 µM
